Source: PubChem (several laboratories)
PGE2 EP2 inh: EP2 receptor (human) inhibition; P43116; C6 glioma cells expressing human EP2, cAMP TR-FRET; cells stimulated with saturating PGE2; inhibition, % at 25 µM; 260,000 tested, 0.52% active; AID 1422;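 active = percent inhibition above 40 after rounding to a whole number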;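 also: rat C6 glioma host cells with rolipram phosphodiesterase inhibitor present; the protocol text gives 20 µM as final concentration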
Target sequence (P43116 whole entry, looked up): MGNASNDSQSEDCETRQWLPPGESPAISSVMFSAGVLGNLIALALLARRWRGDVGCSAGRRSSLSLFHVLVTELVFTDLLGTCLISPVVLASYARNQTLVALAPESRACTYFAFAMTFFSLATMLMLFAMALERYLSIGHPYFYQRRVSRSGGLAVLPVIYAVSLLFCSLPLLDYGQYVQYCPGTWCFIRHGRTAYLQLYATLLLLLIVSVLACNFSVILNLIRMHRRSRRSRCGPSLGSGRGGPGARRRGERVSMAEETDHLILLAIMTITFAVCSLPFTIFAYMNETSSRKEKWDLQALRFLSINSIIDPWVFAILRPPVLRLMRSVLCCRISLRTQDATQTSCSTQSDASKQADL
NPY Y2 blocker: blocks the human neuropeptide Y Y2 receptor; NPY-Y2 expressing cells, antagonist mode; P49146; 140,000 tested, 0.99% active; AID 793; inhibition, % at 2.7 µM;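 also: 0% = vehicle with agonist challenge and 100% = reference antagonist with challenge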
EP2 mod: modulates human prostaglandin E2 receptor EP2 signaling; induction, % at 25 µM; EP2-expressing cells, cAMP HTRF FRET, PGE2 co-stimulation; P43116; 260,000 tested, 0.83% active;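 active = compounds whose cAMP rise, as percent of the full-agonist control response, exceeds 60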;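 also: rat C6 glioma line stably carrying human EP2 under a CMV promoter; the protocol text gives 20 µM as final concentration; 100% = response of wells given 1 µM PGE2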
NPY1 pot ag: potentiators or agonists of human neuropeptide Y receptor Y1 | NPY-Y1 expressing cells, potentiator/agonist activation | activation, % at 3.6 µM | P25929 | 220,000 tested, 0.37% active; in the data active = activation above about 33%, passing the limit was not always enough;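 also: cells stimulated with NPY at EC10 then isoproterenol at EC100; 0% = low agonist plus stimulus and 100% = saturating agonist plus stimulus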
NPY-Y1 antag: NPY-Y1 (human) receptor antagonism; P25929; HEK293-CNG Y1 cells, membrane potential fluorescence; NPY at EC95, then isoproterenol; inhibition, % at 3.6 µM; 200,000 tested, 1% active; AID 1040;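 active = inhibition above the campaign mean inhibition of all tested compounds plus 3 SD, cut at about 20% in these data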;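 also: 0% = DMSO wells given NPY plus isoproterenol and 100% = isoproterenol alone without NPY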
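Material: HEK293 Y1/CNG channel cell line | Also added: NPY (25 nM), isoproterenol (1 µM), Ro 20-1724 (25 µM) | Compound: One concentration, 3.6 µM, in 0.4% DMSO | Schedule: 3 h dye uptake, 1 h room-temperature compound, 45 min post-isoproterenol | Signal: Membrane-potential fluorescent dye readout | Read-out: % inhibition of NPY effect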
NPY2 pot ag: potentiates or activates human NPY-Y2 receptor | P49146 | cells expressing NPY-Y2, potentiator/agonist read-out | activation, % at 3.6 µM | 220,000 tested, 0.45% active | AID 1359; in the data active = activation above about 27%;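 also: cells stimulated with NPY near EC25 plus isoproterenol at EC100; 0% = vehicle plus submaximal agonist and 100% = vehicle plus saturating agonist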
NPY1 antag conf: human NPY-Y1 antagonism, confirmation; inhibition, % at 3.6 µM; HEK293-CNG NPY-Y1, membrane potential fluorescence, cAMP; NPY challenge against isoproterenol-raised cAMP; AID 1254; 1,200 tested, 21% active; shares compounds with NPY-Y1 antag; in the data active = inhibition above about 20%;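 also: 0% = vehicle with agonist plus stimulus and 100% = stimulus alone without agonist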
NPY2 antag ctr: human NPY-Y2 antagonism in NPY-Y1 counter-screen; shares compounds with NPY-Y1 antag; HEK293 NPY-Y2 CNG membrane potential fluorescence; cells given NPY, then isoproterenol; inhibition, % at 3.6 µM; 1,200 tested, 28% active; AID 1255;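 also: 0% = DMSO with agonist challenge and 100% = reference antagonist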
* marks the source's active call; other numbers are inactive results; · = no result shown. Hits are enriched below; roughly 2.8% of the tested compounds scored in any of these assays. Rule as the data show it, unless noted: active = inhibition above about 17%; inactive = the rest.

SMILES	PGE2 EP2 inh	NPY Y2 blocker	EP2 mod	NPY1 pot ag	NPY-Y1 antag	NPY2 pot ag	NPY1 antag conf	NPY2 antag ctr
COCCCNCCCCOc1c(Cl)cc(C)cc1Br	5	7	-17	-39	31*	-10	7	13
COc1cc2ccccc2cc1C(=O)Nc1cccc(NC(=O)c2cccs2)c1	10	·	-64	·	·	·	·	·
COc1ccc(/C=N/Nc2nc(N3CCCC3)nc(N3CCCC3)n2)cc1	5	-2	-25	-5	8	-4	·	·
O=C(Cc1ccccc1)Nc1c2c(nn1-c1cccc(Cl)c1)CS(=O)(=O)C2	6	9	13	-13	22*	-16	17	8
CCCCNc1nc2ccccc2n1CC(=O)Nc1c(C)cccc1CC	11	10	28	-35	31*	7	20	14
Nc1nc(CN2CCN(c3ccccc3)CC2)nc(N2CCCc3ccccc32)n1	9	13	-11	-38	22*	-17	8	8
N#CC1=C(Nc2ccccc2)SC=C(c2ccc(Cl)c(Cl)c2)N=C1N1CCOCC1	·	9	-5	-26	25*	-2	8	14
CCOc1ccccc1-c1nn2c(Cc3ccccc3)nnc2s1	9	10	26	-74	52*	-19	32*	59*
Cc1cc(-c2n[nH]c(=S)n2Cc2ccccc2)cs1	1	1	32	4	-1	-4	·	·
COC(=O)c1cc(-c2cccc(OC)c2)on1	·	13	4	-38	27*	-29	11	15
Cc1nc(SCc2cccc(Oc3ccccc3)c2)n[nH]1	14	3	11	23	23*	11	6	34*
COc1cc2c(cc1NC(=O)c1ccccc1F)CCCC2	7	10	41	-49	11	-12	·	·
Cc1cc2c(s1)c1cnn(CC(=O)O)c(=O)c1n2Cc1ccc(F)cc1	5	·	-97	·	·	·	·	·
C=CCn1ncc2c3sc(C)cc3n(Cc3ccc(F)cc3)c2c1=O	·	·	43	·	·	·	·	·
CCN(CC)CCN(C(=O)Cn1nnc(-c2ccc(C)o2)n1)C(C(=O)NC(C)(C)C)c1cccs1 (stereo not drawn)	6	·	16	-60	45*	-53	21*	34*
CCN1CCN(CCNC(=O)c2ccc(/C=C3/Sc4ccccc4N(Cc4cccc(Cl)c4)C3=O)cc2)CC1	1	·	-22	-19	0	-9	·	·
COc1ccc(NC(=O)c2ccco2)cc1NC(=O)c1cccc(Cl)c1	16	·	-15	·	·	·	·	·
COc1cc2c(cc1OC)C(c1cccs1)N(C(=S)NC(C)C)CC2 (stereo not drawn)	7	·	12	-12	30*	-12	10	5
COc1ccc(CCNc2ccc(N3C(=O)CC(C)C3=O)cc2[N+](=O)[O-])cc1 (stereo not drawn)	5	·	-42	-4	4	-16	·	·
CCn1c(N2CCN(C(=O)c3ccc(Cl)cc3)CC2)nc2ccccc21	7	·	17	·	·	·	·	·
CN(C)CCSc1nc(-c2ccccc2)nc2c1CCC2	3	16	-7	-94	24*	-42	12	20*
COc1ccc2c(c1)c(C(O)CN1CCC(Cc3ccccc3)CC1)c(C)n2C (stereo not drawn)	·	12	-11	0	21*	2	10	10
Cc1cccc2cc(C(c3nnnn3C3CCCC3)N3CCC(C)CC3)c(=O)[nH]c12 (stereo not drawn)	12	·	12	·	·	·	·	·
CCN(CC)c1ccc2cc(C(=O)Nc3ccc(Br)cc3)c(=O)oc2c1	5	·	-16	·	·	·	·	·
Cc1cccc(OCc2n(CC(=O)OC3CC(C)CCC3C(C)C)c3ccccc3[n+]2C)c1 (stereo not drawn)	10	·	14	-49	28*	-25	24*	39*
SMILES	PGE2 EP2 inh	NPY Y2 blocker	EP2 mod	NPY1 pot ag	NPY-Y1 antag	NPY2 pot ag	NPY1 antag conf	NPY2 antag ctr
CCOc1ccc2[nH]c(=O)c(CN(C3CCCC3)S(=O)(=O)c3ccccc3Cl)cc2c1	9	·	8	·	·	·	·	·
CC1CCC(C(C)C)C(OC(=O)Cn2c(-c3ccc(Br)cc3)[n+](C)c3ccccc32)C1 (stereo not drawn)	1	·	-8	-11	44*	-13	37*	41*
COc1ccccc1C1(O)CCN(S(C)(=O)=O)CC1	16	·	-19	·	·	·	·	·
COc1ccc(/C=C/CN2CCC(CO)(Cc3ccccc3Cl)CC2)cc1	3	·	-61	-47	30*	-22	13	18*
Cc1cc2c(cc1NC(=O)Cc1c(C)oc3c1C(=O)CC(C)(C)C3)OCCO2	8	·	-70	·	·	·	·	·
Cc1cc(C)c2cc(CN(C3CCCC3)S(=O)(=O)c3ccc4c(c3)OCCO4)c(=O)[nH]c2c1	13	·	6	·	·	·	·	·
CCOC(=O)N1CCN(C(=O)c2ccc3c(=O)n(Cc4ccccc4OC)c(=S)[nH]c3c2)CC1	1	11	15	3	22*	-34	3	6
Cc1cc(C)c(S(=O)(=O)N(CCCO)Cc2cc3c(C)cc(C)cc3[nH]c2=O)c(C)c1	24	·	3	·	·	·	·	·
Cn1c(=O)cc(SCC(=O)NCCCN2CCN(c3ccccc3F)CC2)c2ccccc21	16	11	49	-22	21*	-4	6	2
C=CCn1c(SCC(=O)Nc2ccc(OC)cc2)nc2sc(C)cc2c1=O	4	·	-110	·	·	·	·	·
C(=C\c1ccccc1)/CN1CCN(c2ncnc3c2oc2ccccc23)CC1	10	14	-25	6	26*	-26	11	16
N=c1c(-c2nc3ccccc3[nH]2)cc(C(=O)c2cccs2)nn1-c1ccccc1	8	0	-28	35	-5	29	·	·
COCCNc1nc2nonc2nc1N(C)Cc1cccc2cnccc12	12	·	17	1	27*	-8	2	1
CCCCn1c(SCC(=O)N2CCC(C)CC2)nc2ccsc2c1=O	5	17	-11	21	21*	-19	13	4
CCOc1ccc(NCc2ccc(O)c3ncccc23)cc1	8	·	-11	·	·	·	·	·
CC1CCN(c2nc(-c3cccnc3)nc3scc(-c4ccccc4)c23)CC1	3	0	47	10	1	11	·	·
Nc1nnc(-c2ccncc2)s1	11	1	20	13	-4	0	·	·
CCCc1nc2ccccc2n1CC(O)COc1c(C)cccc1C (stereo not drawn)	9	·	-11	·	·	·	·	·
COc1ccc(-c2nc3cnccn3c2NC2CCCCC2)cc1CO	·	·	-68	·	·	·	·	·
